Data as given in paper PMC5615838 (Toxicology Reports, 2016).

How the values were obtained:
[1] = target: CYP3A4 (Homo sapiens, UniProt P08684); assay: CYP inhibition, LC–MS/MS assay in human liver microsomes; format: in vitro ADME; conditions: pooled human liver microsomes, probe midazolam
Method in brief: (§1)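 Follow-up CYP panel in pooled human liver microsomes with CYP-specific probe substrates; CYP-specific metabolites quantified by LC-MS/MS. Test compound at 10 μM. Percent inhibition reported.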

[2] = test system: GPCRs, ion channels, nuclear receptors, transporters; assay: lead profiling receptor screen; format: binding; conditions: 10 μM
[3] = target: CYP2D6 (Homo sapiens, UniProt P10635); assay: CYP inhibition, LC–MS/MS assay in human liver microsomes; format: in vitro ADME; conditions: pooled human liver microsomes, probe bufuralol
Method in brief: as §1

[4] = in vitro metabolism in rat liver microsomes; format: in vitro ADME; conditions: 50 μM, 120 min
[5] = toxicokinetics in 90-day toxicity study; format: in vivo, rat; conditions: for AUC(0-t) / Cmax: rat, plasma, po; for AUC(0-t): AUC0-24h
Method in brief: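 In the 90-day dietary study (10, 30, 100 mg/kg bw/day), plasma taken at 6 time points over 24 h on Day 7, Week 6 and Week 13, assayed by validated LC-MS/MS. […] Accumulation ratio = AUC0-24h at Week 6 or 13 / Day 7.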

[6] = target: CYP2C9 (Homo sapiens, UniProt P11712); assay: CYP inhibition, LC–MS/MS assay in human liver microsomes; format: in vitro ADME; conditions: pooled human liver microsomes, probe tolbutamide
Method in brief: as §1

[7] = 90-day subchronic toxicity study, diet; format: in vivo, rat
Method in brief: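 Sprague-Dawley Crl:CD(SD) rats, 20/sex/group, received test compound continuously in the diet at 0, 10, 30 or 100 mg/kg bw/day for 90 consecutive days. Body-weight gain and food consumption were monitored. Clinical signs were recorded throughout treatment.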

[8] = in vitro metabolism in human liver microsomes; format: in vitro ADME; conditions: 50 μM, 120 min
[9] = female, Sprague-Dawley [Crl:CD(SD)], 10 mg/kg, Day 7, 10 mg/kg bw, F
[10] = female, Sprague-Dawley [Crl:CD(SD)], 10 mg/kg, Week 13, 10 mg/kg bw, F
[11] = female, Sprague-Dawley [Crl:CD(SD)], 30 mg/kg, Day 7, 30 mg/kg bw, F
[12] = female, Sprague-Dawley [Crl:CD(SD)], 30 mg/kg, Week 13, 30 mg/kg bw, F
[13] = female, Sprague-Dawley [Crl:CD(SD)], 100 mg/kg, Day 7, 100 mg/kg bw, F
[14] = female, Sprague-Dawley [Crl:CD(SD)], 100 mg/kg, Week 13, 100 mg/kg bw, F
[15] = female, Sprague-Dawley, 10 mg/kg, Week 6, 10 mg/kg bw, F
[16] = female, Sprague-Dawley, 30 mg/kg, Week 6, 30 mg/kg bw, F
[17] = female, Sprague-Dawley, 100 mg/kg, Week 6, 100 mg/kg bw, F
[18] = male, Sprague-Dawley [Crl:CD(SD)], 10 mg/kg, Day 7, 10 mg/kg bw, M
[19] = male, Sprague-Dawley [Crl:CD(SD)], 10 mg/kg, Week 13, 10 mg/kg bw, M
[20] = male, Sprague-Dawley [Crl:CD(SD)], 30 mg/kg, Day 7, 30 mg/kg bw, M
[21] = male, Sprague-Dawley [Crl:CD(SD)], 30 mg/kg, Week 13, 30 mg/kg bw, M
[22] = male, Sprague-Dawley [Crl:CD(SD)], 100 mg/kg, Day 7, 100 mg/kg bw, M
[23] = male, Sprague-Dawley [Crl:CD(SD)], 100 mg/kg, Week 13, 100 mg/kg bw, M
[24] = male, Sprague-Dawley, 10 mg/kg, Week 6, 10 mg/kg bw, M
[25] = male, Sprague-Dawley, 30 mg/kg, Week 6, 30 mg/kg bw, M
[26] = male, Sprague-Dawley, 100 mg/kg, Week 6, 100 mg/kg bw, M

Chain of CYP2C9 (P11712 whole entry): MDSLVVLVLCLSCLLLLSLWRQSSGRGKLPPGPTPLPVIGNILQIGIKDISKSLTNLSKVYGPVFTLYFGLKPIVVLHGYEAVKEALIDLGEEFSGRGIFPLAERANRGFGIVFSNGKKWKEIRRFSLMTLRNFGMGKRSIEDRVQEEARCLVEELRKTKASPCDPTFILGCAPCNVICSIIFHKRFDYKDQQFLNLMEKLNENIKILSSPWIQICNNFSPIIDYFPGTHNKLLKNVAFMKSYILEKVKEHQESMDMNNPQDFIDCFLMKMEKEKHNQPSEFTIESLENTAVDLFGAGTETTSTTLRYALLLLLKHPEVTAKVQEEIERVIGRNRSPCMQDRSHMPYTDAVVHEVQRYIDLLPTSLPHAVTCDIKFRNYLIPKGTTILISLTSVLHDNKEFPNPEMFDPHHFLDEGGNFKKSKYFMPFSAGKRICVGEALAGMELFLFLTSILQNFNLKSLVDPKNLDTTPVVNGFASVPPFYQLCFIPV
Chain of CYP3A4 (P08684 whole entry): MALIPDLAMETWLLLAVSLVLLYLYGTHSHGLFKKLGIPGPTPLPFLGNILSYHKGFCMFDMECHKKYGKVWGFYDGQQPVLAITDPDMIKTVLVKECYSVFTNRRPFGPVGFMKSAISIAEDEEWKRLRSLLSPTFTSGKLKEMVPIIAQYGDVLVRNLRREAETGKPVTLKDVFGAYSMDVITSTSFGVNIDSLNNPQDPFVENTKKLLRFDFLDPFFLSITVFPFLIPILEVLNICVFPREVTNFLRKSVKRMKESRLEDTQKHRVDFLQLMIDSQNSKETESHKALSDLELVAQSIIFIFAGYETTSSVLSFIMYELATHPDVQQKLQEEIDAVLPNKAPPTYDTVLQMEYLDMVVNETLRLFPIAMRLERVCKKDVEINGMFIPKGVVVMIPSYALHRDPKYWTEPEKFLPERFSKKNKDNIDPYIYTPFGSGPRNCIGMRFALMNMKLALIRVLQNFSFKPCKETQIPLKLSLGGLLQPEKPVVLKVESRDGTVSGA
Chain of CYP2D6 (P10635 whole entry): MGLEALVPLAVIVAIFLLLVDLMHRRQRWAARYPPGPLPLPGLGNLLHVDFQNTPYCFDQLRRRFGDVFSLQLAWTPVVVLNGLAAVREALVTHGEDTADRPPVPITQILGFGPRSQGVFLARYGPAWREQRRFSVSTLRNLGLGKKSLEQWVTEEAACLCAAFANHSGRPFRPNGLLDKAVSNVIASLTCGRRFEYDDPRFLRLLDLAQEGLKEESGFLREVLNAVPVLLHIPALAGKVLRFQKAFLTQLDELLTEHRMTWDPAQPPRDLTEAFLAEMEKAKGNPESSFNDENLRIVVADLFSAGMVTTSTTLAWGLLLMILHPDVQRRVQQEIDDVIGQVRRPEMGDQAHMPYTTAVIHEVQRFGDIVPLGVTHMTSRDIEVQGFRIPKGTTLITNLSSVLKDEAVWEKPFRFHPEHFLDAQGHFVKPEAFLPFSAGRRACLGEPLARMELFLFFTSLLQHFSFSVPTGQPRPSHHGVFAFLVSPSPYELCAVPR

With `Cc1noc(C)c1Cn1cc(N2C(=O)CN(Cc3cccc(O)c3)C2=O)cn1` [S6821, 3-(1-((3,5-dimethylisoxazol-4-yl)methyl)-1H-pyrazol-4-yl)-1-(3-hydroxybenzyl)imidazolidine-2,4-dione] the inhibition at 10 µM [1] was 4%, the “significant responses (≥50% inhibition or stimulation)” value [2] was “No significant responses” and the inhibition at 10 µM [3] was -2%. For the same compound, the “parent S6821 remaining, peak area % of time 0” value [4] was 56%, the “Cmax and AUC0-24h higher than predicted from a linear relationship” value ([5]; 100 mg/kg bw/day, females) was roughly 1.3 fold and the “Cmax and AUC0-24h lower than predicted from a linear relationship” value ([5]; 100 mg/kg bw/day, males) was roughly 32%. The AUC0-24h/dose ([5]; Day 7, 10 mg/kg bw, F) was 12.2 ng·h/mL/mg/kg, the “AUC0-24h Ratio” value ([5]; Day 7, 10 mg/kg bw, F) was 1 and the “Cmax Ratio” value ([5]; Day 7, 10 mg/kg bw, F) was 1. The AUC0-24h/dose ([5]; Day 7, 10 mg/kg bw, M) was 11.8 ng·h/mL/mg/kg, the “AUC0-24h Ratio” value ([5]; Day 7, 10 mg/kg bw, M) was 1 and the “Cmax Ratio” value ([5]; Day 7, 10 mg/kg bw, M) was 1. The AUC0-24h/dose ([5]; Day 7, 30 mg/kg bw, F) was 14.5 ng·h/mL/mg/kg, the “AUC0-24h Ratio” value ([5]; Day 7, 30 mg/kg bw, F) was 3.5 and the “Cmax Ratio” value ([5]; Day 7, 30 mg/kg bw, F) was 3.8. The AUC0-24h/dose ([5]; Day 7, 30 mg/kg bw, M) was 9.83 ng·h/mL/mg/kg, the “AUC0-24h Ratio” value ([5]; Day 7, 30 mg/kg bw, M) was 2.5 and the “Cmax Ratio” value ([5]; Day 7, 30 mg/kg bw, M) was 2.8. The AUC0-24h/dose ([5]; Day 7, 100 mg/kg bw, F) was 15.0 ng·h/mL/mg/kg, the “AUC0-24h Ratio” value ([5]; Day 7, 100 mg/kg bw, F) was 12.3 and the “Cmax Ratio” value ([5]; Day 7, 100 mg/kg bw, F) was 13.7. For the same compound, the AUC0-24h/dose ([5]; Day 7, 100 mg/kg bw, M) was 8.44 ng·h/mL/mg/kg, the “AUC0-24h Ratio” value ([5]; Day 7, 100 mg/kg bw, M) was 7.2 and the “Cmax Ratio” value ([5]; Day 7, 100 mg/kg bw, M) was 6.8. The “ACUM Ratio” value ([5]; Week 6, 10 mg/kg bw, F) was 0.93, the AUC0-24h/dose ([5]; Week 6, 10 mg/kg bw, F) was 11.3 ng·h/mL/mg/kg and the “AUC0-24h Ratio” value ([5]; Week 6, 10 mg/kg bw, F) was 1. The “Cmax Ratio” value ([5]; Week 6, 10 mg/kg bw, F) was 1, the “ACUM Ratio” value ([5]; Week 6, 10 mg/kg bw, M) was 1.07 and the AUC0-24h/dose ([5]; Week 6, 10 mg/kg bw, M) was 12.6 ng·h/mL/mg/kg. For the same compound, the “AUC0-24h Ratio” value ([5]; Week 6, 10 mg/kg bw, M) was 1, the “Cmax Ratio” value ([5]; Week 6, 10 mg/kg bw, M) was 1 and the “ACUM Ratio” value ([5]; Week 6, 30 mg/kg bw, F) was 0.76. The AUC0-24h/dose ([5]; Week 6, 30 mg/kg bw, F) was 11.0 ng·h/mL/mg/kg, the “AUC0-24h Ratio” value ([5]; Week 6, 30 mg/kg bw, F) was 2.9 and the “Cmax Ratio” value ([5]; Week 6, 30 mg/kg bw, F) was 2.8. For the same compound, the “ACUM Ratio” value ([5]; Week 6, 30 mg/kg bw, M) was 0.99, the AUC0-24h/dose ([5]; Week 6, 30 mg/kg bw, M) was 9.77 ng·h/mL/mg/kg and the “AUC0-24h Ratio” value ([5]; Week 6, 30 mg/kg bw, M) was 2.3. The “Cmax Ratio” value ([5]; Week 6, 30 mg/kg bw, M) was 2.3, the “ACUM Ratio” value ([5]; Week 6, 100 mg/kg bw, F) was 0.87 and the AUC0-24h/dose ([5]; Week 6, 100 mg/kg bw, F) was 13.0 ng·h/mL/mg/kg. For the same compound, the “AUC0-24h Ratio” value ([5]; Week 6, 100 mg/kg bw, F) was 11.5, the “Cmax Ratio” value ([5]; Week 6, 100 mg/kg bw, F) was 15.1 and the “ACUM Ratio” value ([5]; Week 6, 100 mg/kg bw, M) was 0.90. The AUC0-24h/dose ([5]; Week 6, 100 mg/kg bw, M) was 7.58 ng·h/mL/mg/kg, the “AUC0-24h Ratio” value ([5]; Week 6, 100 mg/kg bw, M) was 6.0 and the “Cmax Ratio” value ([5]; Week 6, 100 mg/kg bw, M) was 4.1. For the same compound, the “ACUM Ratio” value ([5]; Week 13, 10 mg/kg bw, F) was 1.02, the AUC0-24h/dose ([5]; Week 13, 10 mg/kg bw, F) was 12.5 ng·h/mL/mg/kg and the “AUC0-24h Ratio” value ([5]; Week 13, 10 mg/kg bw, F) was 1. For the same compound, the “Cmax Ratio” value ([5]; Week 13, 10 mg/kg bw, F) was 1, the “ACUM Ratio” value ([5]; Week 13, 10 mg/kg bw, M) was 1.04 and the AUC0-24h/dose ([5]; Week 13, 10 mg/kg bw, M) was 12.3 ng·h/mL/mg/kg. The “AUC0-24h Ratio” value ([5]; Week 13, 10 mg/kg bw, M) was 1, the “Cmax Ratio” value ([5]; Week 13, 10 mg/kg bw, M) was 1 and the “ACUM Ratio” value ([5]; Week 13, 30 mg/kg bw, F) was 0.79. For the same compound, the AUC0-24h/dose ([5]; Week 13, 30 mg/kg bw, F) was 11.5 ng·h/mL/mg/kg, the “AUC0-24h Ratio” value ([5]; Week 13, 30 mg/kg bw, F) was 2.8 and the “Cmax Ratio” value ([5]; Week 13, 30 mg/kg bw, F) was 2.4. For the same compound, the “ACUM Ratio” value ([5]; Week 13, 30 mg/kg bw, M) was 1.03, the AUC0-24h/dose ([5]; Week 13, 30 mg/kg bw, M) was 10.2 ng·h/mL/mg/kg and the “AUC0-24h Ratio” value ([5]; Week 13, 30 mg/kg bw, M) was 2.5. For the same compound, the “Cmax Ratio” value ([5]; Week 13, 30 mg/kg bw, M) was 3.1, the “ACUM Ratio” value ([5]; Week 13, 100 mg/kg bw, F) was 1.11 and the AUC0-24h/dose ([5]; Week 13, 100 mg/kg bw, F) was 16.7 ng·h/mL/mg/kg. The “AUC0-24h Ratio” value ([5]; Week 13, 100 mg/kg bw, F) was 13.4, the “Cmax Ratio” value ([5]; Week 13, 100 mg/kg bw, F) was 12.9 and the “ACUM Ratio” value ([5]; Week 13, 100 mg/kg bw, M) was 1.10. For the same compound, the AUC0-24h/dose ([5]; Week 13, 100 mg/kg bw, M) was 9.25 ng·h/mL/mg/kg, the “AUC0-24h Ratio” value ([5]; Week 13, 100 mg/kg bw, M) was 7.5 and the “Cmax Ratio” value ([5]; Week 13, 100 mg/kg bw, M) was 9.1. For the same compound, the AUC(0-t) [5, 9] was 122 ng·h/mL, the AUC(0-t) [5, 10] was 125 ng·h/mL and the Cmax [5, 9] was 7.22 ng/mL. For the same compound, the Cmax [5, 10] was 8.32 ng/mL, the AUC(0-t) [5, 11] was 436 ng·h/mL and the AUC(0-t) [5, 12] was 344 ng·h/mL. For the same compound, the Cmax [5, 11] was 27.7 ng/mL, the Cmax [5, 12] was 19.8 ng/mL and the AUC(0-t) [5, 13] was 1500 ng·h/mL. The AUC(0-t) [5, 14] was 1670 ng·h/mL, the Cmax [5, 13] was 99 ng/mL and the Cmax [5, 14] was 107 ng/mL. The AUC(0-t) [5, 15] was 113 ng·h/mL, the Cmax [5, 15] was 6.34 ng/mL and the AUC(0-t) [5, 16] was 331 ng·h/mL. It also gave a Cmax [5, 16] of 17.5 ng/mL, an AUC(0-t) [5, 17] of 1300 ng·h/mL and a Cmax [5, 17] of 95.6 ng/mL. For the same compound, the AUC(0-t) [5, 18] was 118 ng·h/mL, the AUC(0-t) [5, 19] was 123 ng·h/mL and the Cmax [5, 18] was 6.05 ng/mL. For the same compound, the Cmax [5, 19] was 5.99 ng/mL, the AUC(0-t) [5, 20] was 295 ng·h/mL and the AUC(0-t) [5, 21] was 305 ng·h/mL. It also gave a Cmax [5, 20] of 16.7 ng/mL, a Cmax [5, 21] of 18.3 ng/mL and an AUC(0-t) [5, 22] of 844 ng·h/mL. It also gave an AUC(0-t) [5, 23] of 925 ng·h/mL, a Cmax [5, 22] of 41.4 ng/mL and a Cmax [5, 23] of 54.7 ng/mL. For the same compound, the AUC(0-t) [5, 24] was 126 ng·h/mL, the Cmax [5, 24] was 10.7 ng/mL and the AUC(0-t) [5, 25] was 293 ng·h/mL. The Cmax [5, 25] was 24.6 ng/mL, the AUC(0-t) [5, 26] was 758 ng·h/mL and the Cmax [5, 26] was 43.7 ng/mL. It also gave an inhibition at 10 µM [6] of -3%, an NOAEL ([7]; 10, 30, 100 mg/kg bw/day food ad-mix, 90 days, both sexes) of 100 mg/kg bw/day and an NOEL ([7]; 90 days, females) of 100 mg/kg bw/day. For the same compound, the NOEL ([7]; 90 days, males) was 30 mg/kg bw/day, the Motor activity scores ([7]; males, 100 mg/kg bw/day, week 12, second half of 1-hour recording) was “slightly higher than those of controls” and the Findings ([7]; up to 100 mg/kg bw/day, 90 days) was “No test-article related findings”. The “parent S6821 remaining, peak area % of time 0” value [8] was 75%.
